Columns and labels:
Cytochrome P450 3A4 [1] = molecular target: T1, Cytochrome P450 3A4 (Homo sapiens, UniProt P08684); test: Inhibition of human CYP3A4 in human liver microsomes assessed as formation of 6beta-hydroxy-testosterone using testosterone as substrate by high throughput mass spectrometry preincubated for 30 mins in presence of NADPH; type: ADME, Microsome
[2] = AUC (0 to 24 hrs) in Sprague-Dawley rat at 30 mg/kg, po as 0.5% methocel suspension; type: ADME, organism-based; design: time < 24 hr, dose 30 mg/kg, route oral; details: plasma
Renin [3] = molecular target: T2, Renin (Homo sapiens, UniProt P00797); test: Inhibition of human recombinant renin in PBS buffer using tetradecapeptide at pH 7.4
T2 sequence (P00797 whole entry): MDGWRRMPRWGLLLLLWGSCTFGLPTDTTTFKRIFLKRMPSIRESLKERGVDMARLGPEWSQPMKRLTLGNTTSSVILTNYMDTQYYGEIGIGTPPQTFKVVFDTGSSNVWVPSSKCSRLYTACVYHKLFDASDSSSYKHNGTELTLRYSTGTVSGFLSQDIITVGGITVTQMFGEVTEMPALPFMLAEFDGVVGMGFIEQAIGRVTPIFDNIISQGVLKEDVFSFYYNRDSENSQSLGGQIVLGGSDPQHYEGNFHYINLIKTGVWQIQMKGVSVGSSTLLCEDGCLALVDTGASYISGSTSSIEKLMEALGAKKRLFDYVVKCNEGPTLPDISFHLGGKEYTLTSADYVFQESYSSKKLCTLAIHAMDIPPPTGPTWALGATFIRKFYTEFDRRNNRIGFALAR

[4] = molecular target: Voltage-gated inwardly rectifying potassium channel KCNH2 (Homo sapiens, UniProt Q12809); test: Binding affinity to human ERG
[5] = Clearance in Sprague-Dawley rat at 30 mg/kg, po in 0.5% methocel and 3 to 5 mg/kg, iv in 60% PEG 200; details: in vivo
[6] = Oral bioavailability in Sprague-Dawley rat at 30 mg/kg as 0.5% methocel suspension; type: ADME, organism-based; details: in vivo
Renin [7] = molecular target: T2, Renin; test: Inhibition of human recombinant renin in human citreated-plasma
Cytochrome P450 3A4 [8] = molecular target: T1, Cytochrome P450 3A4; test: Inhibition of human CYP3A4 in human liver microsomes assessed as formation of 6beta-hydroxy-testosterone using testosterone as substrate by high throughput mass spectrometry in absence of NADPH; type: ADME, Microsome
Liver [9] = test: Metabolic stability in human liver S9 fraction assessed as conversion to (1R,2R)-2-((3-(((3R,4S)-N-cyclopropyl-4-(4-(2-(2,6-dichloro-4-methylphenoxy)ethoxy)phenyl)piperidine-3-carboxamido)methyl)-5-(3-methoxypropyl)phenoxy)methyl)cyclopropanecarboxylic acid after 20 mins; type: ADME, subcellular; details: s9, 20 min
Method in brief: (§1)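 Prodrugs were incubated for 20 min in rat or human whole blood, or in rat or human liver S9 fraction (n = 2). The read-out was % conversion to the parent carboxylic acid.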

Blood [10] = test: Metabolic stability in human whole blood assessed as conversion to (1R,2R)-2-((3-(((3R,4S)-N-cyclopropyl-4-(4-(2-(2,6-dichloro-4-methylphenoxy)ethoxy)phenyl)piperidine-3-carboxamido)methyl)-5-(3-methoxypropyl)phenoxy)methyl)cyclopropanecarboxylic acid after 20 mins; type: ADME, tissue-based; method in brief: as §1
Blood [11] = test: Metabolic stability in Sprague-Dawley rat whole blood assessed as conversion to (1R,2R)-2-((3-(((3R,4S)-N-cyclopropyl-4-(4-(2-(2,6-dichloro-4-methylphenoxy)ethoxy)phenyl)piperidine-3-carboxamido)methyl)-5-(3-methoxypropyl)phenoxy)methyl)cyclopropanecarboxylic acid after 20 mins; type: ADME, tissue-based; method in brief: as §1
Liver [12] = test: Metabolic stability in Sprague-Dawley rat liver S9 fraction assessed as conversion to (1R,2R)-2-((3-(((3R,4S)-N-cyclopropyl-4-(4-(2-(2,6-dichloro-4-methylphenoxy)ethoxy)phenyl)piperidine-3-carboxamido)methyl)-5-(3-methoxypropyl)phenoxy)methyl)cyclopropanecarboxylic acid after 20 mins; type: ADME, subcellular; details: s9, 20 min; method in brief: as §1
[13] = AUC (0 to 24 hrs) in Sprague-Dawley rat at 20 mg/kg, po as 0.5% methocel suspension; type: ADME, organism-based; design: time < 24 hr, dose 20 mg/kg, route oral; details: plasma
CYP3A4 = CYP3A4 (Homo sapiens, UniProt P08684); test: Ratio of IC50 for human CYP3A4 in absence of NADPH to IC50 for human CYP3A4 preincubated for 30 mins in presence of NADPH; details: read-out: Ratio IC50
[14] = AUC (0 to 24 hrs) in Sprague-Dawley rat at 30 mg/kg, po in 60% PEG 200 at PH 2.5; type: ADME, organism-based; design: time < 24 hr, dose 30 mg/kg, route oral; details: plasma
[15] = Oral bioavailability in Sprague-Dawley rat at 30 mg/kg in 60% PEG 200 at PH 2.5; type: ADME, organism-based; details: in vivo
[16] = Oral bioavailability in Sprague-Dawley rat at 30 mg/kg in peanut oil; type: ADME, organism-based; details: in vivo
[17] = Oral bioavailability in Sprague-Dawley rat at 30 mg/kg in lyposin 2; type: ADME, organism-based; details: in vivo
[18] = AUC (0 to 24 hrs) in Sprague-Dawley rat at 30 mg/kg, po in 60% PEG 200; type: ADME, organism-based; design: time < 24 hr, dose 30 mg/kg, route oral; details: plasma
[19] = Oral bioavailability in Sprague-Dawley rat at 30 mg/kg in Ca salt in 0.5% methocel; type: ADME, organism-based; details: in vivo
[20] = AUC (0 to 24 hrs) in Sprague-Dawley rat at 30 mg/kg, po in peanut oil; type: ADME, organism-based; design: time < 24 hr, dose 30 mg/kg, route oral; details: plasma
[21] = Oral bioavailability in Sprague-Dawley rat at 30 mg/kg in Na salt in 0.5% methocel; type: ADME, organism-based; details: in vivo
[22] = AUC (0 to 24 hrs) in Sprague-Dawley rat at 30 mg/kg, po in lyposin 2; type: ADME, organism-based; design: time < 24 hr, dose 30 mg/kg, route oral; details: plasma
[23] = AUC (0 to 24 hrs) in Sprague-Dawley rat at 30 mg/kg, po in Ca salt in 0.5% methocel; type: ADME, organism-based; design: time < 24 hr, dose 30 mg/kg, route oral; details: plasma
[24] = AUC (0 to 24 hrs) in Sprague-Dawley rat at 30 mg/kg, po in Na salt in 0.5% methocel; type: ADME, organism-based; design: time < 24 hr, dose 30 mg/kg, route oral; details: plasma
[25] = Bioavailability in Sprague-Dawley rat at 20 mg/kg, intra-duodenum in 5% dextrose; type: ADME, organism-based; details: in vivo
Method in brief: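 Rats were dosed directly into the duodenum at 20 mg/kg in 5% dextrose, 1 mL/kg. Bioavailability was calculated for the parent carboxylic acid.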

[26] = Oral bioavailability in Sprague-Dawley rat at 30 mg/kg in 60% PEG 200; type: ADME, organism-based; details: in vivo

T1 sequence (P08684 whole entry): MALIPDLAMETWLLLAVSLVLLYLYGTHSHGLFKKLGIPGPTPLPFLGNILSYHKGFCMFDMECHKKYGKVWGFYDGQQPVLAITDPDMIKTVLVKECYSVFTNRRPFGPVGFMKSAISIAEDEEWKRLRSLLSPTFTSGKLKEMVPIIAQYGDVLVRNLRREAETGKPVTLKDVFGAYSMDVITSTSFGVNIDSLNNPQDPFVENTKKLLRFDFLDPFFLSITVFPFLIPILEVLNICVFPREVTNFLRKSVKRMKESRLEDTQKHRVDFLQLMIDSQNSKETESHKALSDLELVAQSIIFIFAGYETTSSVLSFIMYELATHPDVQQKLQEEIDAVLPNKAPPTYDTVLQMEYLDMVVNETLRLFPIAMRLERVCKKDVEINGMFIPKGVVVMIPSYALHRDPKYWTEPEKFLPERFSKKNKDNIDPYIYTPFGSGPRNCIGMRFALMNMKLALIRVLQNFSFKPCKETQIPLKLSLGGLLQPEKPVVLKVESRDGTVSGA
Sequence of Voltage-gated inwardly rectifying potassium channel KCNH2 (Q12809 whole entry): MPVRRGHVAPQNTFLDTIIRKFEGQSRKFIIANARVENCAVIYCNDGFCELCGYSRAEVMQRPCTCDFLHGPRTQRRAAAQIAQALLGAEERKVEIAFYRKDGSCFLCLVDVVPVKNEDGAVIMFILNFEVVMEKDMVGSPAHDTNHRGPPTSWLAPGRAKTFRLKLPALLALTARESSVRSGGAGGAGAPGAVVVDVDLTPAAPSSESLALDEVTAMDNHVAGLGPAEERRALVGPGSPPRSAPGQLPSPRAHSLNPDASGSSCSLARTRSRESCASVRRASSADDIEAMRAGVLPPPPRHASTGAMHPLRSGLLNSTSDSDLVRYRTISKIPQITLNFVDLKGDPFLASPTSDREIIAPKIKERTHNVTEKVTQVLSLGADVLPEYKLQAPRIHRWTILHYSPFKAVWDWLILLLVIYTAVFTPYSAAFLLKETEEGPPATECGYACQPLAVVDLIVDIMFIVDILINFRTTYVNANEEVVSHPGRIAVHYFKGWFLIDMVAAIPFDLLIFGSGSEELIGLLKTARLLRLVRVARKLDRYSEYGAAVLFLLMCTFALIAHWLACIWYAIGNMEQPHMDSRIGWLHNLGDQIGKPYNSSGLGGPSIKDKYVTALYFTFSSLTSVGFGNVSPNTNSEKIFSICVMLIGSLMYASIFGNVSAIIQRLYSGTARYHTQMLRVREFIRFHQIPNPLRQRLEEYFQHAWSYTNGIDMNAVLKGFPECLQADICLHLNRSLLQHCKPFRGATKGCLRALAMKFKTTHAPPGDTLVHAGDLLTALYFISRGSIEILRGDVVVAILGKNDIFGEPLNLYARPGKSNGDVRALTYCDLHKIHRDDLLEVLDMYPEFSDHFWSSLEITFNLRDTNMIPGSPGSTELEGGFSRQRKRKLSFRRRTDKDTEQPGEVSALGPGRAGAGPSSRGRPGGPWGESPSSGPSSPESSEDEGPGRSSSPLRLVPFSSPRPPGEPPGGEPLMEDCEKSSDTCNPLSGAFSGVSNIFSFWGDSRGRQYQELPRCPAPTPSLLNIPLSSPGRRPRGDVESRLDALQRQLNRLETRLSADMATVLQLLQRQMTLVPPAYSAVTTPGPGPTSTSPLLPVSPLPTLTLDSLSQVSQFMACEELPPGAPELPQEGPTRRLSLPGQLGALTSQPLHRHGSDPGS
Sequence of CYP3A4 (P08684 whole entry): as the sequence (P08684 whole entry) above

Structure (SMILES) | IC50 (Cytochrome P450 3A4 [1]) [µM] | AUC(0-t) at 24 h [2] [µM·h] | IC50 (Renin [3]) [nM] | Ki [4] [nM] | clearance [5] [mL/min/kg] | bioavailability [6] [%] | IC50 (Renin [7]) [nM] | IC50 (Cytochrome P450 3A4 [8]) [µM] | other results
COCCCc1cc(CN(C(=O)[C@H]2CNCC[C@@H]2c2ccc(OCCOc3c(Cl)cc(C)cc3Cl)cc2)C2CC2)cc(OCC[C@](C)(OC)C(=O)O)c1 | > 50 | 1.2 | 0.06 | 2300 | 23 | 3 | 2.1 | > 50 | –
COCCCc1cc(CN(C(=O)[C@H]2CNCC[C@@H]2c2ccc(OCCOc3c(Cl)cc(C)cc3Cl)cc2)C2CC2)cc(OCC(C)(C)O)c1 | 5.6 | – | – | 130 | – | – | – | > 50 | –
COCCCc1cc(CN(C(=O)[C@H]2CNCC[C@@H]2c2ccc(OCCOc3c(Cl)cc(C)cc3Cl)cc2)C2CC2)cc(OCCC(C)(C)C(=O)O)c1 | > 50 | 2.1 | 0.02 | 400 | 43 | 13 | 9 | > 50 | –
COCCCc1cc(CN(C(=O)[C@H]2CNCC[C@@H]2c2ccc(OCCOc3c(Cl)cc(C)cc3Cl)cc2)C2CC2)cc(OCCCNS(C)(=O)=O)c1 | – | – | 0.028 | 80 | – | – | 2.9 | – | –
COCCCc1cc(CN(C(=O)[C@H]2CNCC[C@@H]2c2ccc(OCCOc3c(Cl)cc(C)cc3Cl)cc2)C2CC2)cc(OCCN(C)C)c1 | 1.4 | – | – | 180 | – | – | – | 22.7 | –
CCC(CC)(CCOc1cc(CCCOC)cc(CN(C(=O)[C@H]2CNCC[C@@H]2c2ccc(OCCOc3c(Cl)cc(C)cc3Cl)cc2)C2CC2)c1)C(=O)O | > 50 | 6.1 | – | 400 | 29 | 26 | – | > 50 | –
CCOC(=O)OC(C)OC(=O)[C@H]1C[C@@H]1COc1cc(CCCOC)cc(CN(C(=O)[C@H]2CNCC[C@@H]2c2ccc(OCCOc3c(Cl)cc(C)cc3Cl)cc2)C2CC2)c1 (some centres not stated) | – | – | – | – | – | – | – | – | Activity (Liver [9]): 90%; Activity (Blood [10]): 38%; Activity (Blood [11]): 100%; Activity (Liver [12]): 81%
COCCCc1cc(CN(C(=O)[C@H]2CN(C(=O)OCc3oc(=O)oc3C)CC[C@@H]2c2ccc(OCCOc3c(Cl)cc(C)cc3Cl)cc2)C2CC2)cc(OC[C@H]2C[C@@H]2C(=O)O)c1 | – | – | – | 3700 | – | – | – | – | Activity (Liver [9]): 99%; Activity (Blood [10]): 11%; AUC(0-t) at 24 h [13]: 0.2 µM·h; Activity (Blood [11]): 93%; Activity (Liver [12]): 98%
COCCCc1cc(CN(C(=O)[C@H]2CNCC[C@@H]2c2ccc(OCCOc3c(Cl)cc(C)cc3Cl)cc2)C2CC2)cc(OC[C@H]2C[C@@H]2C(=O)NS(C)(=O)=O)c1 | > 50 | – | 0.01 | 500 | 26 | 0 | 2.1 | > 50 | –
COCCCc1cc(CN(C(=O)[C@H]2CNCC[C@@H]2c2ccc(OCCOc3c(Cl)cc(C)cc3Cl)cc2)C2CC2)cc(OCCOC)c1 | 2.4 | – | – | 80 | – | – | – | 21.6 | –
COCCCc1cc(CN(C(=O)[C@H]2CNCC[C@@H]2c2ccc(OCCOc3c(Cl)cc(C)cc3Cl)cc2)C2CC2)cc(OCC2(CC(=O)O)CC2)c1 | > 50 | 0.2 | 0.04 | 1000 | 49 | 2 | – | > 50 | –
COCCCc1cc(CN(C(=O)[C@H]2CNCC[C@@H]2c2ccc(OCCOc3c(Cl)cc(C)cc3Cl)cc2)C2CC2)cc(OCC2(CC#N)CC2)c1 | 1.4 | – | 0.028 | 60 | – | – | 10.9 | 19.6 | IC50 shift (CYP3A4): 14.1
CCNC(=O)NCCCOc1cc(CCCOC)cc(CN(C(=O)[C@H]2CNCC[C@@H]2c2ccc(OCCOc3c(Cl)cc(C)cc3Cl)cc2)C2CC2)c1 | 2.4 | – | 0.022 | 150 | – | – | 3.3 | 6.3 | IC50 shift (CYP3A4): 2.6
COCCCc1cc(CN(C(=O)[C@H]2CNCC[C@@H]2c2ccc(OCCOc3c(Cl)cc(C)cc3Cl)cc2)C2CC2)cc(OCCC2(C(=O)O)CCCC2)c1 | > 50 | 3.3 | 0.01 | 500 | 27 | 15 | 12.4 | > 50 | –
COCCCc1cc(CN(C(=O)[C@H]2CNCC[C@@H]2c2ccc(OCCOc3c(Cl)cc(C)cc3Cl)cc2)C2CC2)cc(OC[C@H]2C[C@@H]2C(=O)OCOC(=O)C(C)(C)C)c1 | – | 0.2 | – | 40 | – | – | – | – | Activity (Liver [9]): 95%; Activity (Blood [10]): 56%; Activity (Blood [11]): 100%; Activity (Liver [12]): 83%
COCCCc1cc(CN(C(=O)[C@H]2CNCC[C@@H]2c2ccc(OCCOc3c(Cl)cc(C)cc3Cl)cc2)C2CC2)cc(OCCCC(C)(C)C(=O)O)c1 | > 50 | 16 | 0.01 | 200 | 9.7 | 22 | 6.1 | > 50 | –
COCCCc1cc(CN(C(=O)[C@H]2CNCC[C@@H]2c2ccc(OCCOc3c(Cl)cc(C)cc3Cl)cc2)C2CC2)cc(OCC2(Cc3nn[nH]n3)CC2)c1 | > 50 | – | – | 500 | 46 | 0 | 5.3 | > 50 | –
COCCCc1cc(CN(C(=O)[C@H]2CNCC[C@@H]2c2ccc(OCCOc3c(Cl)cc(C)cc3Cl)cc2)C2CC2)cc(OC[C@H]2C[C@@H]2C(=O)OCC(=O)N(C)C)c1 | – | 3.5 | – | 200 | – | – | – | – | Activity (Blood [10]): 1%; Activity (Blood [11]): 100%; Activity (Liver [12]): 66%
COCCCc1cc(CN(C(=O)[C@H]2CNCC[C@@H]2c2ccc(OCCOc3c(Cl)cc(C)cc3Cl)cc2)C2CC2)cc(OC[C@H]2C[C@@H]2C(=O)O)c1 | > 50 | 0.1 | 0.027 | 1070 | 60 | 1 | 1.1 | > 50 | AUC(0-t) at 24 h [14]: 0.1 µM·h; bioavailability [15]: 1%; bioavailability [16]: 1%; bioavailability [17]: 0%; AUC(0-t) at 24 h [18]: 0.5 µM·h; bioavailability [19]: 0%; AUC(0-t) at 24 h [20]: 0.1 µM·h; bioavailability [21]: 1%; AUC(0-t) at 24 h [22]: 0.03 µM·h; AUC(0-t) at 24 h [23]: 0.3 µM·h; AUC(0-t) at 24 h [24]: 0.1 µM·h; bioavailability [25]: 0%; bioavailability [26]: 4%
COCCCc1cc(CN(C(=O)[C@H]2CNCC[C@@H]2c2ccc(OCCOc3c(Cl)cc(C)cc3Cl)cc2)C2CC2)cc(OCC(C)(C)C(=O)O)c1 | > 50 | 1.1 | 0.06 | 600 | 44 | 9 | 29.6 | > 50 | –
